For data set [1], the system named is Bacillus subtilis. Description: Bactericidal activity against Bacillus subtilis MTCC 121 assessed as bacterial killing incubated for 24 hrs. Type of data set: functional. The following applies: MTCC 121, 24 h. The procedure, abridged:
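Broth tube assay: compound at 0–125 µg/mL in Mueller Hinton broth, overnight culture added to 0.5 McFarland (1.5 × 10^8 cfu/mL), held 24 h at 37 °C. 10 µL from each tube plated on Mueller Hinton agar. MBC is the lowest concentration that kills the strain. Duplicates, means reported.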

In data set [2] the test system is Candida albicans. Description: Induction of ROS generation in Candida albicans MTCC 3017 assessed as accumulation of intracellular ROS level by measuring fluorescence intensity after 24 hrs by DCFH-DA probe based fluorimetric assay. Type of data set: functional, organism-based. The procedure, abridged:
(§1)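 C. albicans MTCC 3017 biofilms grown 24 h at 37 °C in 96-well plates, then treated 24 h with compound at 0, 5, 10, 15, 20, 25 µg/mL; untreated cells served as control. Cells then loaded with 10 µM DCFH-DA for 24 h in the dark, and fluorescence read at 485 nm excitation and 535 nm emission. Triplicates.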

Data set [3] concerns Candida albicans. Description: Fungicidal activity against Candida albicans MTCC 1637 assessed as fungal killing incubated for 24 hrs. The following applies: MTCC 1637, 24 h. Type of data set: functional. The gist of the method: (§2)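 Compound at 125–0.97 µg/mL in Mueller Hinton broth in microcentrifuge tubes, each Candida strain added, held 24 h at 37 °C. 10 µL of the treated suspension plated on Mueller Hinton agar and incubated a further 24 h at 37 °C. MFC is the lowest concentration that kills the strain. Duplicates, means reported.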

For data set [4], the system named is Candida albicans. Briefly: Induction of ROS generation in Candida albicans MTCC 3017 assessed as accumulation of intracellular ROS level by measuring fluorescence intensity at 5 ug/ml after 24 hrs by DCFH-DA probe based fluorimetric assay. Type of data set: functional, organism-based. The procedure, abridged:
as §1

Another data set concerns MRC5. Description: Cytotoxicity against human MRC5 cells incubated for 48 hrs by MTT assay. Type of data set: cell-based. The following applies: MRC5, 48 h. The gist of the method: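 Normal human lung MRC5 cells grown 24 h in 96-well plates, then exposed to a range of compound concentrations for 48 h. MTT (250 µg/mL) added for 2 h, medium replaced by DMSO, absorbance read at 570 nm. Miconazole positive control, DMSO negative control. Triplicates, mean ± S.D.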
(In general: Tetrazolium assays rely on reduction of a dye to a coloured formazan, in cell work by metabolically active cells.)

Data set [5] concerns Staphylococcus aureus. Briefly: Ratio of MBC to MIC against Staphylococcus aureus MLS-16 MTCC 2940. Format: functional.
A further data set relates to Pichia kudriavzevii. Briefly: Fungicidal activity against Candida krusei MTCC 3020 assessed as fungal killing incubated for 24 hrs. The following applies: MTCC 3020, 24 h. Format: functional. The procedure, abridged:
as §2

Data set [6] concerns Candida albicans. Briefly: Induction of ROS generation in Candida albicans MTCC 3017 assessed as accumulation of intracellular ROS level by measuring fluorescence intensity at 25 ug/ml after 24 hrs by DCFH-DA probe based fluorimetric assay. Type of data set: functional, organism-based. The procedure, abridged:
as §1

The subject of data set [7] is Candida albicans. Description: Ratio of MFC to MIC against Candida albicans MTCC 3018. Format: functional. The gist of the method: (§3)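 MIC by agar well diffusion: Candida lawns on Mueller-Hinton agar, wells loaded with compound in 10% DMSO (125–0.97 µg/mL), 24 h at 37 °C, lowest concentration giving an inhibition zone. MFC: compound in Mueller-Hinton broth (125–0.97 µg/mL) with yeast, 24 h at 37 °C, 10 µL plated on agar, lowest killing concentration after 24 h. Ratio is MFC/MIC.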

For data set [8], the system named is Staphylococcus aureus. Description: Antibacterial activity against Staphylococcus aureus MLS-16 MTCC 2940 assessed as inhibition of bacterial growth incubated for 24 hrs by agar well diffusion method. Type of data set: functional. As to conditions: MLS-16 MTCC 2940, 24 h. The procedure, abridged: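 Strains from MTCC; inoculum at 0.5 McFarland spread on Mueller-Hinton agar; 6 mm wells loaded with compound over 125–0.97 µg/mL; ciprofloxacin positive control (same range), DMSO negative control. Plates held 24 h at 37 °C; MIC taken as lowest concentration giving a clear inhibition zone. Triplicate runs, mean MIC reported.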
In general terms: Agar diffusion results depend on both activity and mobility in agar.

Data set [9] has as its system Candida albicans. Briefly: Ratio of MFC to MIC against Candida albicans MTCC 183. Format: functional.
Data set [10] has as its system Candida albicans. Briefly: Antifungal activity against Candida albicans MTCC 183 assessed as inhibition of fungal growth incubated for 24 hrs by agar well diffusion method. Type of data set: functional. The gist of the method:
(§4)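 Candida strains from MTCC, pre-cultured and spread on Mueller Hinton agar. Wells received compound dissolved in 10% DMSO, 125–0.97 µg/mL; miconazole standard over the same range, DMSO negative control. After 24 h at 37 °C, MIC was read as the lowest concentration giving an inhibition zone. Duplicate experiments, means given.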

For data set [11], the system named is Candida albicans. Description: Antifungal activity against Candida albicans MTCC 1637 assessed as inhibition of fungal growth incubated for 24 hrs by agar well diffusion method. Format: functional. As to conditions: MTCC 1637, 24 h. The gist of the method: as §4
A further data set relates to Nakaseomyces glabratus. Briefly: Ratio of MFC to MIC against Candida glabrata MTCC 3019. Format: functional. The gist of the method:
as §3

In the next data set the test system is Candida parapsilosis. Briefly: Antifungal activity against Candida parapsilosis MTCC 1744 assessed as inhibition of fungal growth incubated for 24 hrs by agar well diffusion method. Type of data set: functional. As to conditions: Lodderomyces parapsilosis, MTCC 1744, 24 h. The gist of the method: as §4
The test system of the next data set is Pichia sporocuriosa. Description: Antifungal activity against Issatchenkia hanoiensis MTCC 4755 assessed as inhibition of fungal growth incubated for 24 hrs by agar well diffusion method. Type of data set: functional. The following applies: MTCC 4755, 24 h. The gist of the method: as §4
Data set [12] relates to Bacillus subtilis. Description: Ratio of MBC to MIC against Bacillus subtilis MTCC 121. Format: functional.
Data set [13] has as its target Lanosterol 14-alpha demethylase (Candida albicans (strain SC5314 / ATCC MYA-2876) (Yeast), UniProt P10613). Briefly: Inhibition of CYP51 in Candida albicans MTCC 3017 assessed as reduction in ergosterol level incubated for 20 hrs by UV-visible spectrophotometry analysis. The procedure, abridged:
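Modified Breivik–Owades sterol method: Mueller Hinton broth with compound at 0, 2, 4, 8, 16 µg/mL, inoculated with single Candida colonies, shaken at 200 rpm for 20 h at 30 °C. Pellets washed and weighed, saponified in 25% alcoholic KOH for 70 min at 90 °C, sterols extracted into n-heptane, diluted 1:5 in ethanol and scanned at 230–310 nm. Triplicates.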

Converted amounts (≈) assume the structure as drawn. The source made the active and inactive calls.

Chain of Lanosterol 14-alpha demethylase (P10613 whole entry): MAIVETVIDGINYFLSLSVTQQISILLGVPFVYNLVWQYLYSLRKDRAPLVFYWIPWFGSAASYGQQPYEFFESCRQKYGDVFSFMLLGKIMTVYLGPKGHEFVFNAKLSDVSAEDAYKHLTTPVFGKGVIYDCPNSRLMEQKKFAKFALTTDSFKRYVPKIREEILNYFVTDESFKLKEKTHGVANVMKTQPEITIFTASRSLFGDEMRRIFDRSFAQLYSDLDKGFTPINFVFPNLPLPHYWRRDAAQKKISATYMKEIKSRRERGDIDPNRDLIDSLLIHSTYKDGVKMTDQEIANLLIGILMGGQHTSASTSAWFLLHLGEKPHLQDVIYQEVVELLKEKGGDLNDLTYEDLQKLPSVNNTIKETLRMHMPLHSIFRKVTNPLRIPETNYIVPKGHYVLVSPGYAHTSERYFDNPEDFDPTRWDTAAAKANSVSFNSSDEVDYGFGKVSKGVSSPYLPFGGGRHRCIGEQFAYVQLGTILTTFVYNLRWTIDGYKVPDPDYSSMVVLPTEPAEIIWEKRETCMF

Broadly, the MBC is the smallest concentration meeting the test's criterion for killing. The MFC is the lowest tested concentration that kills the fungus rather than only halting it. As a reminder, the IC50 is the point on the concentration scale where inhibition reaches its midpoint. What is called MIC is the smallest concentration in the dilution series that meets the test's criterion for growth inhibition. In the case of `COc1ccc2c(c1)Cc1c(C(=O)N/N=C/c3ccc(O)c(OC)c3)n[nH]c1-2`, the MBC in the data set with Bacillus subtilis [1] came to 15.6 µg/mL (≈ 41.2 µM). The Activity entry in the data set with Candida albicans [2] was “Dose-dependent effect”. In addition, the MFC with Candida albicans [3] and with Pichia kudriavzevii was 15.6 µg/mL (≈ 41.2 µM) each time. Besides, the result in the data set with Candida albicans [4] and in the data set with Candida albicans [6] was Active. Also, in the data set with MRC5, inhibition was half-maximal at 40.8 µg/mL (≈ 108 µM) (IC50). The Ratio in the data set on Staphylococcus aureus [5], in the data set on Candida albicans [7], in the data set with Candida albicans [9], with Nakaseomyces glabratus and in the data set with Bacillus subtilis [12] was 2 throughout. In addition, the MIC was determined as 3.9 µg/mL (≈ 10.3 µM) in the data set on Staphylococcus aureus [8]; 15.6 µg/mL (≈ 41.2 µM) with Candida albicans [10] (MTCC 183, 24 h); 7.8 µg/mL (≈ 20.6 µM) with Candida albicans [11]; 7.8 µg/mL (≈ 20.6 µM) in the data set on Candida parapsilosis; 15.6 µg/mL (≈ 41.2 µM) with Pichia sporocuriosa. Further, the “inhibition (INH)” value in [13] is “Dose-dependent effect”.
Take `O=C(N/N=C/c1ccc(O)cc1)c1n[nH]c2c1Cc1cc(F)ccc1-2`: in the data set on Bacillus subtilis [1], the MBC was determined as 15.6 µg/mL (≈ 46.4 µM). In addition, the MFC with Candida albicans [3] and with Pichia kudriavzevii was 31.2 µg/mL (≈ 92.8 µM) in each case. The compound also registered a concentration for half-maximal inhibition (IC50) in the data set on MRC5 of 28.9 µg/mL (≈ 85.9 µM). Besides, the Ratio in the data set on Staphylococcus aureus [5], in the data set on Candida albicans [7], in the data set on Candida albicans [9], with Nakaseomyces glabratus and in the data set on Bacillus subtilis [12] was 2 in each case. Moreover, the MIC came out at 3.9 µg/mL (≈ 11.6 µM) in the data set with Staphylococcus aureus [8], 15.6 µg/mL (≈ 46.4 µM) with Candida albicans [11], 15.6 µg/mL (≈ 46.4 µM) in the data set on Candida parapsilosis and 31.2 µg/mL (≈ 92.8 µM) in the data set on Pichia sporocuriosa. Besides, the MIC result in the data set on Candida albicans [10] is “inactive”.
Turning to `COc1ccc2c(c1)Cc1c(C(=O)N/N=C/c3c(F)cc(F)cc3F)n[nH]c1-2`, the MBC with Bacillus subtilis [1] came to 15.6 µg/mL (≈ 40.4 µM). For the same compound, in the data set on Candida albicans [2], the Activity entry was “Dose-dependent effect”. Also, the MFC in the data set with Candida albicans [3] and in the data set with Pichia kudriavzevii was 31.2 µg/mL (≈ 80.8 µM) in each case. Further, the outcome in the data set with Candida albicans [4] and in the data set on Candida albicans [6] was Active. In the data set with MRC5, the IC50 turned out to be 37.2 µg/mL (≈ 96.3 µM). Also, the Ratio with Staphylococcus aureus [5], in the data set on Candida albicans [7], in the data set with Candida albicans [9], in the data set on Nakaseomyces glabratus and in the data set on Bacillus subtilis [12] was 2 each time. The MIC was determined as 3.9 µg/mL (≈ 10.1 µM) in the data set on Staphylococcus aureus [8], 15.6 µg/mL (≈ 40.4 µM) in the data set on Candida albicans [11], 15.6 µg/mL (≈ 40.4 µM) in the data set on Candida parapsilosis and 15.6 µg/mL (≈ 40.4 µM) in the data set on Pichia sporocuriosa. In addition, the MIC result in the data set on Candida albicans [10] was “inactive”. Also, in [13], the “inhibition (INH)” value was “Dose-dependent effect”.
Consider `O=C(N/N=C/c1ccc(O)cc1)c1n[nH]c2c1Cc1ccccc1-2`, for which the MBC in the data set on Bacillus subtilis [1] stood at 15.6 µg/mL (≈ 49 µM). Further, the MFC with Candida albicans [3] and in the data set with Pichia kudriavzevii was 31.2 µg/mL (≈ 98 µM) in each case. Also, the half-maximal inhibitory concentration (IC50) with MRC5 worked out at 35.6 µg/mL (≈ 112 µM). Besides, the Ratio in the data set on Staphylococcus aureus [5], with Candida albicans [7], in the data set on Candida albicans [9], in the data set with Nakaseomyces glabratus and with Bacillus subtilis [12] was 2 each time. The MIC was determined as 3.9 µg/mL (≈ 12.3 µM) in the data set on Staphylococcus aureus [8], 15.6 µg/mL (≈ 49 µM) in the data set on Candida albicans [11], 15.6 µg/mL (≈ 49 µM) in the data set with Candida parapsilosis and 31.2 µg/mL (≈ 98 µM) in the data set with Pichia sporocuriosa. In addition, the MIC result with Candida albicans [10] was “inactive”.
In the case of `COc1cc(/C=N/NC(=O)c2n[nH]c3c2Cc2ccccc2-3)ccc1O`, the MBC in the data set with Bacillus subtilis [1] was found to be 7.8 µg/mL (≈ 22.4 µM). For the same compound, the MFC with Candida albicans [3] and in the data set on Pichia kudriavzevii was 31.2 µg/mL (≈ 89.6 µM) throughout. The compound also registered an IC50 with MRC5 of 31.2 µg/mL (≈ 89.6 µM). In addition, the Ratio in the data set on Staphylococcus aureus [5], in the data set with Candida albicans [7], in the data set on Candida albicans [9], in the data set with Nakaseomyces glabratus and with Bacillus subtilis [12] was 2 in each case. For the same compound, the MIC was 7.8 µg/mL (≈ 22.4 µM) in the data set on Staphylococcus aureus [8], 15.6 µg/mL (≈ 44.8 µM) in the data set with Candida albicans [11], 15.6 µg/mL (≈ 44.8 µM) in the data set on Candida parapsilosis and 15.6 µg/mL (≈ 44.8 µM) in the data set with Pichia sporocuriosa. The MIC entry with Candida albicans [10] was “inactive”.

The values are drawn from ChEMBL document CHEMBL4373647, “Design, synthesis, and antimicrobial evaluation of 1,4-dihydroindeno[1,2-c]pyrazole tethered carbohydrazide hybrids: exploring their in silico ADMET, ergosterol inhibition and ROS inducing potential” (Medchemcomm, 2019).
